b-catenin transl = modulators of beta-catenin nuclear translocation, primary screen, imaging, HeLa cells, immunofluorescence, high-content; nuclear translocation activity, % at 5 µM; 190,000 tested, 0.3% active;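 active = nuclear translocation activity above 50% at 5 µM, with a well cell count of 50 or more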;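 also: per-cell ratio of nuclear to cytoplasmic median beta-catenin stain intensity; plate controls were DMSO negative control for no effect and GSK-3 inhibitor IX positive control for full effect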
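Test system: human HeLa cells, native beta-catenin. Compound dosing: 5 µM primary single dose, 0.1% DMSO, 0.02–20 µM confirmation series. Incubation: compound exposure 24 h at 37°C. Detection: beta-catenin immunostaining with DAPI counterstain, 20x imaging, 6 fields/well. Read-out basis: Nuclear/cytoplasmic beta-catenin signal ratio, % activation.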
ROMK mod = ROMK potassium channel modulators, primary screen, cell-based, thallium flux, MLSMR library | Tet-inducible ROMK, thallium flux fluorescence; actives lie on both sides | B-score at 10 µM | 130,000 tested, 2% active | AID 1918, 2009;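 active = signal ratio slope over the read window, or its plate-corrected B-score, at least 3 SD from the plate mean, either direction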;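 also: B-score of the F/F0 ratio slope over 7 to 12 s after thallium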
Target sequence (P48048 whole entry, looked up): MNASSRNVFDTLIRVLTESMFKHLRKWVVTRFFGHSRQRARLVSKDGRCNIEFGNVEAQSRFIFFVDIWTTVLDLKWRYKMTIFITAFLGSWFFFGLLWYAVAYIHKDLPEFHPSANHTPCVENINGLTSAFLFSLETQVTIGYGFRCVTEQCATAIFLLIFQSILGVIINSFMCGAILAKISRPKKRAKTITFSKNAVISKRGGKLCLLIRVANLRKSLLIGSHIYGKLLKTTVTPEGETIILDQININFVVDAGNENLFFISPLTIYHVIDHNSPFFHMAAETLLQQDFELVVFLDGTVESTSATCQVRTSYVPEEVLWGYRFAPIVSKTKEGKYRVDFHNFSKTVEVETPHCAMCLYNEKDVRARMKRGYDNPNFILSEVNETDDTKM
MT stabilizer = microtubule stabilizers in HeLa cells, primary screen, imaging, high-content imaging | HeLa tubulin immunostaining HCS, 24 h; share of cells brighter than vehicle mean+2SD | AID 2205, 2009 | % tubulin-high responders, % at 10 µM | 200,000 tested, 0.83% active;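 active = plate Z-score above 3 for both tubulin-high and condensed-nucleus cell shares, with cell loss under 80%, at 10 µM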;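 also: anti alpha tubulin signal scored within the nucleus-defined area of each cell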
HSV augment = enhancers of HSV replication in host cells, fold increase, host cell viability. maximum fold increase. 220,000 tested, 0.005% active. AID 1956, 2009. HSV replication augmentation in cells; in the data active = maximum fold increase above about 1.5; tested in PC3 cells
INS promoter inh = inhibitors of insulin promoter-driven GFP, primary screen, imaging, TRM-6 cells, eGFP reporter, cell count; AID 1273, 2008; inhibition, % at 2 µM; reporter expression induced with tamoxifen; 130,000 tested, 0.9% active;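 active = inhibition above the mean plus 3 SD, with well images judged a real hit on visual review, cut at about 60% in these data, passing the limit was not always enough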
Starred values were filed as active, the others as inactive; i = inactive; x = no result shown. In the library only some 2.4% were active in any assay of this set; here they are far more common.

SMILES | b-catenin transl | ROMK mod | MT stabilizer | HSV augment | INS promoter inh
O=C(NCC1COc2ccccc2O1)C1CCCN(S(=O)(=O)c2cccc3nsnc23)C1 (stereo unspecified) | 1.4 | -2.46* | 5.1 | i | 38.5
CC(C)CCN1CCN(Cc2nc3c(s2)CCCC3)CC1CCO (stereo unspecified) | 1.8 | 0.229 | 3.6 | i | x
Cc1cc(Nc2ccc3c(c2)OCCO3)c2cc(Cl)ccc2n1 | 1.2 | -1.88 | 6.2 | i | x
CC1(C)Cc2nc3sc4c(=O)n(CC(=O)NCc5ccco5)cnc4c3cc2CO1 | 0.6 | x | 31.7* | i | x
O=C(CSc1nc(-c2ccco2)cc(C(F)(F)F)n1)Nc1cccnc1 | -2.6 | x | 58.0* | i | x
COC(=O)C(NC(=O)c1ccccc1)(Nc1cc(C)cc(C)n1)C(F)(F)F (stereo unspecified) | -0.3 | 0.957 | 4.2 | i | -237.5
CN(C)/C=N/C1=C(C#N)C(c2cccs2)c2ccc3ccccc3c2O1 (stereo unspecified) | -5.5 | 1.84 | 16.5* | i | x
COc1ccc(NC(=O)O/N=C/c2ccncc2)cc1 | -1.3 | 0.15 | 2.1 | i | x
O=C(NC1CCCC1)c1ccc2nc[nH]c2c1 | x | x | 1.1 | i | -3.5
c1ccc(-c2csc3ncnc(NCCN4CCOCC4)c23)cc1 | x | x | 3.3 | i | 81.2*
CC1CC(C)CN(C(=O)C(NS(=O)(=O)c2ccc(Br)s2)c2ccccc2)C1 (stereo unspecified) | -1.7 | -1.73 | 6.0 | i | -14.8
CC(=O)C1=NN(c2ccccc2)C(c2ccc3c(c2)OCO3)N1c1ccc(N2CCOCC2)cc1 (stereo unspecified) | x | 0.225 | 2.7 | i | -3.9
Cc1ccc(NC(=O)CSc2nnc(-c3cccs3)o2)cc1S(=O)(=O)N(C)C | 0.2 | -0.0589 | 3.1 | i | x
CCOc1ccc2nc(/N=C/c3c(C)[nH]n(-c4ccc(C)cc4)c3=O)sc2c1 | -0.6 | 0.262 | 4.4 | i | 20.0
CC(=O)C1=NN(c2ccccc2)C(c2cccs2)N1c1ccccc1 (stereo unspecified) | x | -1.17 | 2.0 | 1.53* | 22.9
CCOC(=O)c1cc(C(C)C)sc1NC(=O)COC(=O)CCS(=O)(=O)c1ccccc1 | -1.9 | 0.305 | 2.3 | i | 60.0*
Cc1cccc(CNC(=O)CCc2nnc(C3CCCCC3)o2)c1 | -1.0 | -0.0925 | 1.9 | i | x
CCN1C(=O)C(O)(CC(=O)c2ccccn2)c2ccccc21 (stereo unspecified) | -3.9 | 0.562 | 1.5 | i | 75.0*
Cc1ccc(-c2csc3ncnc(NCCN4CCOCC4)c23)cc1 | 0.7 | x | 2.8 | i | 29.4
COC(=O)c1cccc(NS(=O)(=O)c2ccc(OC)cc2)c1C | 53.2* | -0.00342 | 35.0* | i | -10.5
O=C(COC(=O)C1c2ccccc2Oc2ccccc21)NC1CCS(=O)(=O)C1 (stereo unspecified) | x | x | 4.1 | i | -8.3
CCOC(=O)C1=C(C)OC(N)=C(C#N)C1c1cc(OC)c2c(c1)OCO2 (stereo unspecified) | -2.6 | x | 5.9 | i | -20.0
O=C(O)c1ccc(-c2nc3ccccc3[nH]2)cc1 | -0.2 | x | 3.6 | i | x
CCn1c2ccccc2c2cc(NC(=O)CSc3nnc(-c4ccccc4)o3)ccc21 | -4.8 | -0.712 | 16.3* | i | -24.3
Cc1nn(C(=O)c2ccco2)c(C)c1Br | x | -0.465 | 1.2 | i | 66.7*
SMILES | b-catenin transl | ROMK mod | MT stabilizer | HSV augment | INS promoter inh
COC(=O)Nc1nc2ccc(C(=O)c3ccc(F)cc3)cc2[nH]1 | 65.5* | x | x | i | x
CC(=O)N1c2ccccc2N(Cc2ccc(C)cc2C)C(=O)C1(C)C | x | x | 18.9* | i | x
O=C(Nc1ncc2c(n1)-c1ccccc1CC2)c1cccc(Cl)c1 | x | x | 43.9* | x | x
CCN(CC)c1ccc(S(=O)(=O)N(CC)CC)cc1NC(=O)c1cccnc1 | -3.6 | 0.314 | 4.0 | i | x
CCOc1ccc(C2c3cc(OC)c(OC)cc3CC(=O)N2c2ccc(OC)cc2)cc1 (stereo unspecified) | 11.4 | 0.994 | 42.3* | i | x
CCCn1c(N)c(N(CCOC)C(=O)/C=C/c2cccc(Cl)c2)c(=O)[nH]c1=O | -1.3 | 0.583 | 2.5 | i | x
CCOC(=O)c1c(NC(=O)COC(=O)CCS(=O)(=O)c2ccc(C)cc2)sc(C)c1C | -1.1 | x | 8.5 | i | x
Cc1ccc(-n2c(C)cc(/C=C3/C(=N)N4C(c5ccccc5)=CSC4=NC3=O)c2C)cc1 | -0.2 | x | 3.3 | i | x
O=c1c2ccccc2sn1-c1ccccc1 | -5.9 | -1.67 | 2.6 | i | 6.9
COc1cc(C(=O)OCC(=O)c2cc(C)n(C)c2C)cc(OC)c1OC | 68.6* | 1.56 | 2.3 | i | x
O=c1[nH]c(CN2CCN(CCO)CC2)nc2ccccc12 | -1.2 | x | 0.9 | i | 100.0*
CCOC(=O)c1cc(=O)n2nc(-c3ccccc3F)nc2s1 | -0.9 | -0.000955 | 4.6 | i | 85.7*
CCn1c2ccccc2c2cc(/C=N/NC(=O)c3ccncc3)ccc21 | 20.3 | 0.0862 | 13.3* | i | x
CCOc1ccc(-n2ccnc2SCC(=O)NCc2ccc3c(c2)OCO3)cc1 | 0.2 | x | 5.0 | i | -18.2
Cc1ccc(C)c(OCC(=O)Nc2ccc3c(c2)OCO3)c1C | x | 1.04 | 22.7* | i | -87.5
COc1cccc(N=c2oc3ccc(OC)cc3cc2-c2nc3ccccc3[nH]2)c1 | 3.0 | -0.0314 | 4.0 | i | 50.0
O=C(NCC(c1cccs1)N1CCOCC1)c1ccc(Br)o1 (stereo unspecified) | 0.9 | -0.767 | 21.9* | i | 0.0
O=C(NC(=S)N1CCCCC1)c1csc([N+](=O)[O-])c1 | 0.2 | x | x | i | x
O=C1NC(=Nc2ccccc2)S/C1=C\c1cccn1-c1ccccc1 | 9.5 | 0.608 | 20.5* | i | -59.4
N=C1/C(=C\c2ccc(-c3cc(Cl)cc(Cl)c3)o2)C(=O)N=C2SC=C(c3ccccc3)N12 | -0.6 | x | 6.6 | i | x
CCOc1ccc(NC(=NCc2ccc3c(c2)OCO3)SC2CC(=O)N(c3ccc(OCC)cc3)C2=O)cc1 (stereo unspecified) | 0.2 | -0.909 | 25.3* | i | -450.0
NC(=O)c1ccccc1N/C=C/C(=O)c1ccc(Cl)cc1Cl | -0.9 | x | 2.9 | x | 74.4*
CCC(CC)NC(=O)CO/N=C/c1ccccc1OC(F)F | 0.3 | -0.099 | 3.4 | i | -33.3
CC1CCc2sc(C(=O)OCC(=O)NCc3ccc(F)cc3)cc2C1 (stereo unspecified) | 119.1* | x | 7.6 | i | x
COc1cccc2c1OC1(C)CC2/C(=C(\C)O)C(=O)N1 (stereo unspecified) | -1.6 | x | 3.7 | i | 90.9*
SMILES | b-catenin transl | ROMK mod | MT stabilizer | HSV augment | INS promoter inh
COc1cc(C(=O)Nc2ccc(N(C)C)cc2)cc(OC)c1OC | 36.2 | -0.841 | 25.7* | i | x
CC(C(=O)Nc1ccccc1-c1ccccc1)N(C)Cc1nc2ccccc2c(=O)[nH]1 (stereo unspecified) | 0.1 | -0.51 | 23.7* | i | x
C=CCSc1nccc(-c2nn(-c3ccc(C)cc3)ccc2=O)n1 | 33.1 | x | 39.3* | i | 13.5
COc1cccc(N=c2oc3ccccc3cc2-c2nc3ccccc3[nH]2)c1 | 2.2 | 0.327 | 4.0 | i | 83.3*
CCCCc1ccc(NC(=S)Nc2ccc(Cl)c(S(=O)(=O)N(C)C)c2)cc1 | 1.6 | -0.338 | 3.4 | i | -11.5
Nc1nc(CCOc2ccc(F)cc2)cs1 | 1.7 | 0.0494 | 2.3 | i | x
Cc1ccc(-c2cc(NC(=O)CCl)n(-c3ccccc3)n2)cc1 | -0.4 | -2.64 | 1.2 | x | 40.0
